One assay relates to PC-3. Put plainly: Antiproliferative activity against human PC3 cells after 48 hrs by MTT assay. The class given is functional, cell-based. The note with it: PC-3, 48 h. The procedure, abridged: (§1)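 Cells in logarithmic growth were seeded at 5 × 10^3 cells/well and left for 24 h, then exposed to a range of compound concentrations for 48 h. MTT (5 mg/mL) was added for 4 h, the formazan was dissolved in DMSO and absorbance read at 570 nm. IC50 is the concentration giving 50% growth inhibition, from at least three independent experiments, mean ± SD. Culture: DMEM, 10% heat-inactivated FBS, penicillin/streptomycin, 37 °C, 5% CO2.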
A general note: Formazan colour is commonly taken as a measure of viable cells.

Another assay deals with A2780. The assay can be described thus: Antiproliferative activity against human A2780 cells after 48 hrs by MTT assay. Format: functional, cell-based. The note with it: A2780, 48 h. The procedure, abridged:
as §1

The test system of assay [1] is HeLa. Put plainly: Antiproliferative activity against human HeLa cells after 48 hrs by MTT assay. Format: functional, cell-based. The procedure, abridged:
as §1

The next assay has as its system MCF7. The assay can be described thus: Antiproliferative activity against human MCF7 cells after 48 hrs by MTT assay. The class given is functional, cell-based. As to conditions: MCF7, 48 h. A digest of the protocol: as §1
For a further assay, the system named is A549. The assay can be described thus: Antiproliferative activity against human A549 cells after 48 hrs by MTT assay. Format: functional, cell-based. As to conditions: A549, 48 h. A digest of the protocol:
as §1

Assay [2] concerns HeLa. The assay can be described thus: Induction of morphological changes in human HeLa cells assessed as chromatin condensation at 25 to 100 nM after 24 hrs by Hoechst 33342 staining-based laser scanning confocal microscopic method. Format: functional, cell-based.
Assay [3] can be described thus: Inhibition of porcine brain tubulin polymerization preincubated for 1 min followed by addition of tubulin measured every 60 s for 90 min by DAPI staining-based fluorescence assay. Also noted: species or system Sus scrofa.
Assay [4] concerns HeLa. Put plainly: Induction of apoptosis in human HeLa cells assessed as late apoptotic cells at 100 nM after 24 hrs by Annexin-V/FITC/propidium iodide staining-based flow cytometry method (reference value: 0.26%). Format: functional. (In general: Flow cytometry measures light scatter and fluorescence of single cells or particles in a stream.)
For assay [5], the system named is HeLa. Put plainly: Cell cycle arrest in human HeLa cells assessed as accumulation at G2/M phase at 25 nM after 24 hrs by propidium iodide staining-based flow cytometry method (reference value: 19.0%). Format: functional.
Assay [6] has as its system HeLa. Put plainly: Cell cycle arrest in human HeLa cells assessed as accumulation at G2/M phase at 100 nM after 24 hrs by propidium iodide staining-based flow cytometry method (reference value: 19.0%). The class given is functional.
Assay [7] has as its system HeLa. The assay can be described thus: Induction of apoptosis in human HeLa cells after 24 hrs by Annexin-V/FITC/propidium iodide staining-based flow cytometry method. The class given is functional, cell-based.
For assay [8], the system named is HeLa. Put plainly: Induction of apoptosis in human HeLa cells assessed as early apoptotic cells at 100 nM after 24 hrs by Annexin-V/FITC/propidium iodide staining-based flow cytometry method (reference value: 0.59%). The class given is functional.
The test system of assay [9] is HeLa. Put plainly: Induction of morphological changes in human HeLa cells assessed as microtubule shrinking at 25 to 100 nM after 24 hrs by Hoechst 33342 staining-based laser scanning confocal microscopic method. The class given is functional, cell-based.
In assay [10] the test system is HeLa. The assay can be described thus: Induction of apoptosis in human HeLa cells assessed as late apoptotic cells at 25 nM after 24 hrs by Annexin-V/FITC/propidium iodide staining-based flow cytometry method (reference value: 0.26%). The class given is functional.
Assay [11] concerns HeLa. Put plainly: Induction of apoptosis in human HeLa cells assessed as live cells at 50 nM after 24 hrs by Annexin-V/FITC/propidium iodide staining-based flow cytometry method (reference value: 99.1%). The class given is functional.
The subject of assay [12] is HeLa. The assay can be described thus: Cell cycle arrest in human HeLa cells assessed as accumulation at G2/M phase after 24 hrs by propidium iodide staining-based flow cytometry method. Format: functional.
For assay [13], the system named is HeLa. Put plainly: Induction of apoptosis in human HeLa cells assessed as live cells at 100 nM after 24 hrs by Annexin-V/FITC/propidium iodide staining-based flow cytometry method (reference value: 99.1%). Format: functional.
Assay [14] deals with HeLa. Put plainly: Induction of morphological changes in human HeLa cells assessed as membrane blebbing at 25 to 100 nM after 24 hrs by Hoechst 33342 staining-based laser scanning confocal microscopic method. Format: functional, cell-based.
The test system of assay [15] is HeLa. The assay can be described thus: Induction of apoptosis in human HeLa cells assessed as late apoptotic cells at 50 nM after 24 hrs by Annexin-V/FITC/propidium iodide staining-based flow cytometry method (reference value: 0.26%). Format: functional.
In assay [16] the test system is HeLa. Put plainly: Cell cycle arrest in human HeLa cells assessed as accumulation at G2/M phase at 50 nM after 24 hrs by propidium iodide staining-based flow cytometry method (reference value: 19.0%). The class given is functional.
The test system of assay [17] is HeLa. The assay can be described thus: Induction of apoptosis in human HeLa cells assessed as necrotic cells at 100 nM after 24 hrs by Annexin-V/FITC/propidium iodide staining-based flow cytometry method (reference value: 0.04%). The class given is functional.
Assay [18] concerns HeLa. Put plainly: Induction of apoptosis in human HeLa cells assessed as live cells at 25 nM after 24 hrs by Annexin-V/FITC/propidium iodide staining-based flow cytometry method (reference value: 99.1%). The class given is functional.
The subject of assay [19] is HeLa. The assay can be described thus: Induction of apoptosis in human HeLa cells assessed as early apoptotic cells at 50 nM after 24 hrs by Annexin-V/FITC/propidium iodide staining-based flow cytometry method (reference value: 0.59%). The class given is functional.
Assay [20] deals with HeLa. Put plainly: Induction of apoptosis in human HeLa cells assessed as necrotic cells at 25 nM after 24 hrs by Annexin-V/FITC/propidium iodide staining-based flow cytometry method (reference value: 0.04%). Format: functional.
The test system of assay [21] is HeLa. The assay can be described thus: Induction of apoptosis in human HeLa cells assessed as early apoptotic cells at 25 nM after 24 hrs by Annexin-V/FITC/propidium iodide staining-based flow cytometry method (reference value: 0.59%). The class given is functional.
Assay [22] has as its system HeLa. The assay can be described thus: Induction of apoptosis in human HeLa cells assessed as necrotic cells at 50 nM after 24 hrs by Annexin-V/FITC/propidium iodide staining-based flow cytometry method (reference value: 0.04%). The class given is functional.

This note sets out measurements from ChEMBL document CHEMBL4020716, “The synthesis and evaluation of new butadiene derivatives as tubulin polymerization inhibitors” (Bioorg Med Chem, 2017).

Active and inactive are the calls of the source. The calls are words filed in the database; no cut-off is given here.

By IC50 is commonly meant the concentration needed to halve the response being measured. For the compound `COc1ccc(/C=C(\C)C(=O)c2cc(OC)c(OC)c(OC)c2)cc1O`, the IC50 with PC-3 was found to be 9 nM; with A2780, 3 nM; in the assay with HeLa [1], 5 nM; in the assay on MCF7, 5 nM; in the assay with A549, 4 nM.
As to `CC=C(/C=C/c1ccc(OC)c(N)c1)c1cc(OC)c(OC)c(OC)c1`, the IC50 was found to be 319 nM in the assay with PC-3; 137 nM with A2780; 217 nM in the assay on HeLa [1]; 247 nM in the assay with MCF7; 247 nM in the assay on A549.
For `C=C(/C=C/c1ccc(OC)c(O)c1)c1cc(OC)c(OC)c(OC)c1`, the IC50 came to 423 nM in the assay with PC-3; 457 nM with A2780; 320 nM in the assay with HeLa [1]; 569 nM with MCF7; 286 nM with A549.
With `C=C(/C(C)=C/c1ccc(OC)c(N)c1)c1cc(OC)c(OC)c(OC)c1`, the 50% inhibitory concentration (IC50) with PC-3 was 457 nM; in the assay with A2780, 279 nM; in the assay with HeLa [1] it was 286 nM; with MCF7, 356 nM; with A549, 269 nM.
For `C=C(/C(C)=C/c1ccc(OC)c(F)c1)c1cc(OC)c(OC)c(OC)c1`, the IC50 in the assay with PC-3 amounted to 354 nM; in the assay with A2780, 561 nM; with HeLa [1] it was 483 nM; with MCF7, 412 nM; in the assay with A549, 219 nM.
`C=C(/C(C)=C/c1ccc(OC)cc1)c1cc(OC)c(OC)c(OC)c1`: the IC50 with PC-3 came to 487 nM; with A2780, 839 nM; in the assay with HeLa [1] it was 495 nM; with MCF7, 965 nM; with A549, 356 nM.
On to `CCC=C(/C(C)=C/c1ccc(OC)c(O)c1)c1cc(OC)c(OC)c(OC)c1`, for which the IC50 worked out at 4230 nM with PC-3; 5290 nM in the assay on A2780; 3120 nM in the assay with HeLa [1]; 8240 nM with MCF7; 2020 nM in the assay on A549.
For `CCC=C(/C=C/c1ccc(OC)c(N)c1)c1cc(OC)c(OC)c(OC)c1`, in that order: 285 nM, 248 nM, 314 nM, 486 nM and 398 nM.
As for `CO/C=C(\C=C\c1ccc(OC)c(O)c1)c1cc(OC)c(OC)c(OC)c1`, the IC50 was 5320 nM with PC-3; 2220 nM with A2780; 5630 nM in the assay on HeLa [1]; 3260 nM with MCF7; 1600 nM with A549.
Turning to `C=C(/C=C/c1ccc(OC)c(N)c1)c1cc(OC)c(OC)c(OC)c1`, the IC50 was determined as 560 nM with PC-3; 582 nM with A2780; 234 nM in the assay with HeLa [1]; 786 nM with MCF7; 137 nM in the assay with A549.
With `CCCC=C(/C(C)=C/c1ccc(OC)c(O)c1)c1cc(OC)c(OC)c(OC)c1`, the IC50 with PC-3 was found to be 4510 nM; in the assay on A2780 it was 2930 nM; in the assay on HeLa [1], 3120 nM; in the assay on MCF7 it was 3970 nM; in the assay on A549 it was 2460 nM.
On to `CC=C(/C(C)=C/c1ccc(OC)c(O)c1)c1cc(OC)c(OC)c(OC)c1`, for which the IC50 in the assay with PC-3 stood at 789 nM; in the assay with A2780 it was 505 nM; in the assay with HeLa [1], 563 nM; in the assay on MCF7, 604 nM; with A549 it was 637 nM.
Turning to `C=C(/C(C)=C/c1ccc(OC)c(O)c1)c1cc(OC)c(OC)c(OC)c1`, the outcome in the assay with HeLa [2], with HeLa [9] and in the assay with HeLa [14] was Active. The IC50 was determined as 1010 nM in [3]; 61 nM with PC-3; 64 nM in the assay on A2780; 60 nM in the assay with HeLa [1]; 89 nM in the assay with MCF7; 56 nM with A549. The Activity in the assay with HeLa [4] is 4.77%; in the assay on HeLa [5], 30%; in the assay with HeLa [6], 72%; in the assay with HeLa [7], “Dose-dependent effect”; in the assay with HeLa [8] it was 36.6%; in the assay on HeLa [10] it was 3.32%. The Activity was 62.7% with HeLa [11]; “Dose-dependent effect” in the assay on HeLa [12]; 56.7% in the assay on HeLa [13]; 5.8% in the assay on HeLa [15]; 43% with HeLa [16]; 1.91% with HeLa [17]. Further, the Activity with HeLa [18] is 79.1%; in the assay on HeLa [19], 29.8%; in the assay on HeLa [20] it was 1.56%; in the assay on HeLa [21] it was 16%; in the assay with HeLa [22] it was 1.77%.
